{
  "source": "ChEMBL document CHEMBL1155209",
  "about": "“Synthesis and in vitro study of 14-aryl-14H-dibenzo[a.j]xanthenes as cytotoxic agents” (Bioorg Med Chem Lett, 2009)",
  "assay_type_in_all_cases": "functional, cell-based",
  "key": {"SW-620": {"tested_on": "SW-620", "assay": "Cytotoxicity against human SW620 cells […] by SRB assay"}, "SK-N-SH": {"tested_on": "SK-N-SH", "assay": "Cytotoxicity against human SK-N-SH cells […] by SRB assay"}, "[1]": {"assay": "Cytotoxicity against human 502713 cells […] by SRB assay"}, "PC-3": {"tested_on": "PC-3", "assay": "Cytotoxicity against human PC3 cells […] by SRB assay", "details": "PC-3, 48 h, in the assay text read “48 hrs” for “72 hrs”", "procedure,_shortened": "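Human cancer lines from NCI grown in RPMI-1640 (2 mM glutamine, pH 7.4, 10% fetal calf serum, streptomycin/penicillin) at 37 °C, 5% CO2. Cells trypsinized at subconfluence, >98% viable by trypan blue, seeded and grown 24 h, then given test material for 48 h. TCA fixation at 4 °C 1 h, SRB staining, dye dissolved in Tris-HCl pH 10.4, OD 540 nm. Growth inhibition relative to untreated control after blank subtraction.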"}, "A549": {"tested_on": "A549", "assay": "Cytotoxicity against human A549 cells […] by SRB assay"}, "COLO 205": {"tested_on": "COLO 205", "assay": "Cytotoxicity against human COLO205 cells […] by SRB assay"}},
  "data": [
    {"smiles": "O=[N+]([O-])c1ccccc1C1c2c(ccc3ccccc23)Oc2ccc3ccccc3c21", "values": [
      {"measurement": "IC50", "setting": "SW-620", "result": 63.2, "unit": "µM"},
      {"measurement": "IC50", "setting": "SK-N-SH", "result": 55, "unit": "µM"},
      {"measurement": "IC50", "setting": "[1]", "result": 50, "unit": "µM"},
      {"measurement": "IC50", "setting": "PC-3", "result": 82, "unit": "µM"}
    ]},
    {"smiles": "COc1cc(C2c3c(ccc4ccccc34)Oc3ccc4ccccc4c32)ccc1O", "values": [
      {"measurement": "IC50", "setting": "A549", "result": 74.3, "unit": "µM"},
      {"measurement": "IC50", "setting": "SW-620", "result": 54.4, "unit": "µM"},
      {"measurement": "IC50", "setting": "SK-N-SH", "result": 44.3, "unit": "µM"},
      {"measurement": "IC50", "setting": "COLO 205", "result": 41.9, "unit": "µM"},
      {"measurement": "IC50", "setting": "[1]", "result": 45.4, "unit": "µM"},
      {"measurement": "IC50", "setting": "PC-3", "result": 61.1, "unit": "µM"}
    ]},
    {"smiles": "OCC(O)COc1ccc(C2c3c(ccc4ccccc34)Oc3ccc4ccccc4c32)cc1", "note": "(stereo unspecified)", "values": [
      {"measurement": "IC50", "setting": "A549", "result": 128, "unit": "µM"},
      {"measurement": "IC50", "setting": "SW-620", "result": 49.1, "unit": "µM"},
      {"measurement": "IC50", "setting": "SK-N-SH", "result": 44, "unit": "µM"},
      {"measurement": "IC50", "setting": "COLO 205", "result": 37.9, "unit": "µM"},
      {"measurement": "IC50", "setting": "[1]", "result": 41.3, "unit": "µM"},
      {"measurement": "IC50", "setting": "PC-3", "result": 63.9, "unit": "µM"}
    ]}
  ]
}
